# According to the RNAGym collection of RNA variant scans (doi:10.1126/science.aae0568):
# Fewer inactive variants are shown than the library holds.
# B1: tRNA (parent)
# chain: GUUCCGUUGGCGUAAUGGUAACGCGUCUCCCUCCUAAGGAGAAGACUGCGGGUUCGAGUCCCGUACGGAACG
# Variants of: B1
# Assay: yeast fitness relative to wild type (ratio to wild type); higher = fitter; tRNA-Arg(CCU), competitive growth, 37 C, YPD
# Method in brief: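 Gene amplicons from the start population and from each of six end populations were read by 100-nucleotide paired-end sequencing. Those end populations came from pooled Saccharomyces cerevisiae strains carrying tRNA-Arg(CCU) gene variants at the native locus, competed in YPD at 37°C for 24 hours. Fitness relative to wild type was worked out from changes in genotype frequencies. Genotypes needed ≥ 100 starting reads, and estimates < 0.5 were set to 0.5.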
row,Variant,yeast fitness
1,G9A G12C A14C,0.535
2,A15U C46A G68U A70C,≤ 0.5
3,C5A C22G C31G,≤ 0.5
4,C5U C33G G56C A69U,≤ 0.5
5,C29U A40C C49G G63A,≤ 0.5
6,C22G G23C A42U C62A,≤ 0.5
7,U3C A36U A69U,≤ 0.5
8,G12A G25C C30G,≤ 0.5
9,U3G G38A C60A,≤ 0.5
10,C31A A42G,0.766
11,A14C A21C C24U A36U A43U C55U,≤ 0.5
12,G18C G41C C62G,≤ 0.5
13,C30U A57G A70U,0.558
14,U7G A40U,0.985
15,C22G C31G C49U U54G,0.568
16,U8A A21G C27U G52C,≤ 0.5
17,U2G U35A U54G,≤ 0.5
18,C4G A21G U32A,0.672
19,A20G U28G C31U,0.588
20,C27U G51C C55A A65C,≤ 0.5
21,C5G C55A A57U,0.55
22,U28G C46U C60A A65U A69U,≤ 0.5
23,U19A C27G C31U A69U,≤ 0.5
24,C4U A21G C46A,0.899

row,Variant,yeast fitness
1,C34G G63A A70C,≤ 0.5
2,A14U C31A C46U G48A C49U,≤ 0.5
3,G58C C62G,0.755
4,U19G A65U,0.99
5,C33G U47A G67C A69U,≤ 0.5
6,C22U A70C,0.859
7,U2C C46U,0.959
8,C34U U47C C55A A70U,0.562
9,C27A U32G G51A G56C A70G,≤ 0.5
10,G23C C29U G44A C62U,≤ 0.5
11,C5A U8A U16G A20U A36G C60G,≤ 0.5
12,U19C G48C C66U,0.712
13,G18A C30U A45C G52C,≤ 0.5
14,C5U A45G,0.974
15,C29U A42G A43G,≤ 0.5
16,C4G G23C C55U A70U,≤ 0.5
17,G10C A37C A43U,≤ 0.5
18,A15C G52A A57U C60U A65G G68A,≤ 0.5
19,U2A G12C A36C,≤ 0.5
20,C4U G12A G67A,0.674
21,G9A A14G C29G,≤ 0.5
22,C11A A36G A43U,≤ 0.5
23,U7C U64A,0.923
24,A14G C30A A42G G44A,0.569

row,Variant,yeast fitness
1,U26A C31A A42G C55G A57C,≤ 0.5
2,A20G C46U A70U,0.878
3,C33A A40U,0.741
4,A21U G44C G58A A65G,≤ 0.5
5,G10A C11G A69C A70G,≤ 0.5
6,C5U U7A C62A,≤ 0.5
7,G12C A42G A70U,0.592
8,G6C G41C C62U,≤ 0.5
9,U2A C4A,0.914
10,U7C C27U,0.875
11,A21G U35G A57C G67C,≤ 0.5
12,C11G U54C C62U,≤ 0.5
13,A20U A43G G51A A69C,≤ 0.5
14,U7A A14G,0.709
15,U2A U8C G12A A42U,≤ 0.5
16,C5A C31G A40G,0.529
17,G12A C55U,0.908
18,C5U A14C C34G A37U A40U C66U,≤ 0.5
19,G25A A36U C46G C62A A69C,≤ 0.5
20,C4U A45C G51A,0.501
21,C60A A69G,0.56
22,U26C C34U,0.716
23,U13G G41U C66G,≤ 0.5
24,C5U G9A A37C C60U G67A,≤ 0.5

row,Variant,yeast fitness
1,A65C A70C,1.03
2,C30U A40C U59C A65G,≤ 0.5
3,C11G G56A,0.721
4,G10C A40U A57C A65U,≤ 0.5
5,G25C C34U G41A C49G A69C,≤ 0.5
6,C27A C31G G50A,0.661
7,C24U G63A,0.869
8,G10A C34U G39C,≤ 0.5
9,C11A C62U,0.616
10,C27G C61U A69U,0.532
11,G6A G9A C22U C30G,≤ 0.5
12,C4G A40G C55U,≤ 0.5
13,U2A A20C C33G C46U,≤ 0.5
14,U28A G50U,0.622
15,C33G A42G G52A,≤ 0.5
16,C22A U26A A36U G56C C60G,≤ 0.5
17,U7C A14G C33G G68C,≤ 0.5
18,G6A A36U G41A C60G,≤ 0.5
19,C4A U16C C34U C61A,≤ 0.5
20,A37G A42U,0.787
21,U32A C61A A65U,≤ 0.5
22,C5A U16A A45G G50A,0.529
23,U3C U26C A42U C60G G67A,≤ 0.5
24,U8C G68A,0.741

row,Variant,yeast fitness
1,G10C G50A,0.76
2,G25C A57U,0.659
3,C11G A14U U19A G25A C34U C60U G68A,0.517
4,A42U G44A,1.01
5,G38A,1.02
6,U8C C29A C34G A36G A40C U47A U64C,≤ 0.5
7,C11G G17A A20U C33G A43C C61G A65G,≤ 0.5
8,C4U A20C C55A,0.721
9,G9A A45G G50C A69C,≤ 0.5
10,U3C G56A U59C,0.768
11,C30G C46U A65C,≤ 0.5
12,U35C G44A G48C C55G A69U,≤ 0.5
13,C46U G58A C62U,0.665
14,A45U U47C,0.995
15,C4A C34A C62G,≤ 0.5
16,U13A C27G A45G U64A,0.62
17,U13G A21C C46U G50A,0.582
18,C5U U13A A43C C46G,0.627
19,A14U A15G C34G,≤ 0.5
20,G9A A14U A21U A69C,0.755
21,U19C C22G C34G A70U,≤ 0.5
22,G6C A15G G58C G68A,≤ 0.5
23,A42G A57C,0.7
24,C24G C33A A70C,≤ 0.5

row,Variant,yeast fitness
1,G6A U8C A42C A45U A57G A70C,≤ 0.5
2,U19C C46G A65G,0.716
3,G9C U28G A65C,0.582
4,G6C G10C A69C,0.589
5,C24A C31U G51A C62A,≤ 0.5
6,G12C C27G G56C,≤ 0.5
7,U7C U32G G68C,≤ 0.5
8,G12U A15G A20C C24G,≤ 0.5
9,A20C C61U A69U,0.61
10,C5G U28A C55G,≤ 0.5
11,G38C U64C,0.803
12,G38U A65G,0.802
13,C5A U26G,0.785
14,A40U G58U,0.768
15,C4U A21G C46A U54C,0.791
16,A20C C24U C27G C49A U53C C62G,≤ 0.5
17,C5G G51C U54A A69U,0.562
18,G39A G50A C66U,≤ 0.5
19,C22U U28G A45G G67U,≤ 0.5
20,C5U A15G A20C U26C G41C G52C A57U A65U,≤ 0.5
21,G12C C31U A65C A69U,≤ 0.5
22,U16A A43G A45C,≤ 0.5
23,C22U A57G A70U,0.591
24,G6C U8A,0.674

row,Variant,yeast fitness
1,A15U C60G C61U G68A,≤ 0.5
2,C29G C46A A57G U59C,≤ 0.5
3,U7G A57G,0.72
4,A15G C31G A40U C60G G67A,0.529
5,G12C A42G A45G,0.627
6,U26A G50U,0.805
7,C31U U32C U54G C55U C61U,≤ 0.5
8,U28A U35A,0.584
9,U2G C62G G67A,0.526
10,C31U G41U,1.03
11,C4U G23C G51A A69G,0.586
12,C27U C34U A69U,0.528
13,A40U U64C,1.08
14,A45G C66A,0.581
15,U3C C4A G23A C31G A40C,≤ 0.5
16,G6C G48C,0.837
17,A14G A45G C61A,≤ 0.5
18,U2G C5A A43U C55U G68A,≤ 0.5
19,A15U A40U G52A G68A,0.596
20,C5U C11U A37G C60G,0.581
21,A14G C22A C27A C29U A42C A70C,≤ 0.5
22,C11U C24G A57G,≤ 0.5
23,C11U C55A,0.678
